High-throughput results deposited in PubChem by several laboratories.
L major viab – Leishmania major promastigote growth inhibition, primary screen. Leishmania major promastigotes, resazurin fluorescence viability. inhibition, % at 10 µM. hit rate 9% among 200,000; in the data active means inhibition above about 50%;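 further: promastigotes grown with compound for 44 hours at 28 °C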
T cruzi inh – inhibitors of intracellular T. cruzi growth, primary screen, luminescence, NIH3T3 host cells; T. cruzi beta-gal in NIH3T3, 90 h; inhibition, % (no concentration beside the values); hit rate 1.4% among 300,000;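 active means mean inhibition across valid replicates above about 55%, limit read from the data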;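 further: signal also drops with host cell toxicity which is not excluded here; higher percent means less beta-gal luminescence so fewer parasites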
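Material: NIH/3T3 host cells with β-galactosidase reporter T. cruzi; Input: 5,000 host fibroblasts per well; Medium: DMEM, 2% fetal bovine serum; Compound: 50 nL DMSO compound solution per well; Schedule: 3 h host attachment, then at least 90 h co-culture; Detection: luminescent β-galactosidase signal after 60 min lysis.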
Dynein cargo inh – inhibitors of GR-EGFP nuclear translocation, primary screen, dynein cargo transport inhibitor project, imaging, high-content, 3617.4 mouse cells. test concentration mostly 20 µM; stimulated with dexamethasone, 1 µM; hits give low values. z-score, hits read low. hit rate 0.47% among 220,000. AID 1381, 2008;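 active means plate z-score of nuclear minus cytoplasmic receptor signal below a set negative limit, without overly bright fluorescence or cell loss, cut at about -3.5 in these data, passing the limit was not always enough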;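 further: z-score of nuclear minus cytoplasmic ring GR-EGFP intensity difference per well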
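Buffer or medium: tet-free medium with charcoal-stripped serum / Also added: dexamethasone agonist, 1.0 µM final, for 30 min / Timing: induction 48 h, compound 1 h, agonist 30 min / Measured by: high-content fluorescence imaging after fixation / Read-out: nuclear-to-cytoplasmic GR-EGFP distribution per well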
CHOP inh – inhibitors of CHOP promoter induction, primary screen, cell-based, unfolded protein response, luciferase reporter; hit rate 3.8% among 220,000; CHO-K1 CHOP-promoter luciferase, tunicamycin-induced, 15-18 h; inhibition, % at 10 µM;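 active means compounds that reduced the stress-induced luciferase reporter signal by more than about 70% of percent inhibition, limit read from the data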
CHOP UPR activ – activators of apoptotic CHOP UPR arm, primary screen, cell-based, CHO-CHOP luciferase reporter, luminescence, uHTS; UPR activation; percent of tunicamycin response over DMSO baseline; activation, % at 10 µM; hit rate 0.34% among 330,000;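 active means at 10 µM dose, activation of 40% or more, normalized to positive control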
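Test system: CHO-CHOP cells, stable luciferase reporter of PERK-eIF2a-CHOP signalling | Quantity: 500 CHO-CHOP cells per well | Buffer or medium: F12 plus 10% serum | Compound dosing: 10 µM single point, 0.5% DMSO | Schedule: 6 h compound treatment, 37 °C | Signal: Luciferase luminescence | Control set: Tunicamycin high control, DMSO low control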
XBP1 UPR activ – activators of adaptive XBP1 UPR arm, primary screen, cell-based, CHO-XBP1 luciferase reporter, luminescence, uHTS; IRE1-XBP1 UPR activation; percent of tunicamycin response, DMSO as zero; activation, % at 20 µM; hit rate 0.33% among 330,000;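 active means versus positive control, 20 µM dose yields 30% or more activation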
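Material – CHO cell line with stable XBP1 luciferase reporter · Buffer or medium – F12 plus 10% FBS · Compound – single point, 20 µM final compound, 1% DMSO · Schedule – 16-18 h cell attachment at 37 °C, then 6 h compound exposure · Signal – Steady-Glo luminescence read · Benchmarks – high control tunicamycin 10 µg/mL final, low control DMSO vehicle only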
Each line names hits and unclear results; the compound was inactive in the other large screens. The full list was thinned out, with hits kept by preference.

Cc1ccc(-n2nc3c([n+]2[O-])CCc2c-3no[n+]2[O-])cc1	CHOP inh 90
Cc1cc(S(=O)(=O)N2CCOCC2)ccc1OCC(=O)NCCN1CCOCC1	none (no result: L major viab, Dynein cargo inh, CHOP inh)
Cc1nc(NC(=O)/C=C/c2ccc(Cl)cc2Cl)sc1C(=O)N(C)C	CHOP inh 85
Cc1nc(NC(=O)CSC2=NCCS2)sc1C(=O)N(C)C	none (no result: L major viab, Dynein cargo inh, CHOP inh)
Cc1ccccc1OCCCN1C(=O)C(=O)c2cccc(C)c21	CHOP inh 107
COC(=O)Nc1ccc2c(c1)N(C(=O)CCCl)c1ccccc1S2	none (no result: L major viab, Dynein cargo inh, CHOP inh, CHOP UPR activ, XBP1 UPR activ)
Clc1ccccc1OCc1nnc2n1CCCCC2	none (no result: L major viab)
Cc1cc(C)c(S(=O)(=O)N2CCCC(C(=O)NC3CCCC3)C2)c(C)c1 (configuration not stated)	none (no result: L major viab, Dynein cargo inh, CHOP inh)
Cc1c(C(=O)NCCSCc2ccc(Cl)cc2Cl)cccc1[N+](=O)[O-]	CHOP inh 72
O=C(NCC1CCCO1)C(=O)N/N=C\c1ccc2c(c1)OCO2 (configuration not stated)	none (no result: L major viab, Dynein cargo inh, CHOP inh)
CCS(=O)(=O)c1ccc2oc(Nc3ccc(C(C)(C)C)cc3)nc2c1	CHOP inh 72
CC(C)(C)NC(=O)[C@@H]1CN(Cc2cccnc2)CCN1C[C@@H](O)C[C@@H](Cc1ccccc1)C(=O)N[C@H]1c2ccccc2C[C@H]1O	none (no result: L major viab, Dynein cargo inh, CHOP inh)
CC(C)c1ccc(CN2CC(C(=O)Nc3ccccc3)CC2=O)cc1 (configuration not stated)	L major viab 62
COC(=O)c1ccc(NC(=O)C(=O)N2CCN(C(=S)NCCc3ccccc3)CC2)cc1	L major viab 72
Cc1cc(Cl)ccc1NC(=S)NCCC(c1ccccc1)c1ccccc1	none
COc1ccc2ccc(OCC(=O)NCC3CCCO3)cc2c1 (configuration not stated)	none (no result: L major viab, T cruzi inh, Dynein cargo inh, CHOP inh)
Nc1cc(=O)[nH]c(SCC(=O)Nc2ccc(Oc3ccccc3)cc2)n1	none (no result: L major viab, Dynein cargo inh, CHOP inh)
O=C(NCc1ccc(OC(F)(F)F)cc1)C1CC2Cn3c(nc4ccccc43)C2N1c1ccccc1 (configuration not stated)	none (no result: L major viab, Dynein cargo inh, CHOP inh)
COc1cc(C(=O)NCCCNC(=O)c2cc(OC)c(OC)c(OC)c2)cc(OC)c1OC	none (no result: L major viab, Dynein cargo inh, CHOP inh)
O=c1cc(-c2ccccc2Cl)oc2cc(O)cc(O)c12	none
CC(C)c1ccccc1NC(=O)C1CC(=O)N(C2CCCC2)C1 (configuration not stated)	none (no result: L major viab, Dynein cargo inh, CHOP inh)
O=C(c1cc(-c2ccncc2)nc2ccc(Cl)cc12)N1CCN(Cc2ccc3c(c2)OCO3)CC1	L major viab 81.3, T cruzi inh 71.7
CC(C)OCCCNC(=O)CN1C(=O)/C(=C/c2ccccc2)Sc2ccccc21	L major viab 59
COCc1ccc(CN2CCCC(CO)(Cc3ccccc3C)C2)o1 (configuration not stated)	none
COc1cc2cc(CN(CCc3cccc(C)c3)C(=S)NCCCN(C)C)c(=O)[nH]c2cc1OC	L major viab 52
Cc1cccc(NC(=S)N2CCN(c3cc(C)ccc3C)CC2)c1	L major viab 80
N#Cc1c(N)nc(SCc2ccncc2)c(C#N)c1-c1cccs1	T cruzi inh 64
CC(C)(C)c1ccc(C(=O)NCc2nnc(SCC(=O)NC3CCCCC3)o2)cc1	none (no result: L major viab, Dynein cargo inh, CHOP inh)
CCC1CCCCN1c1cc(C)nc2cc(-c3cccc(C)c3)nn12 (configuration not stated)	CHOP inh 87
Cc1ccc(CN2CCN(Cc3nc(C(C)C)cs3)CC2CCO)cc1 (configuration not stated)	L major viab 74
O=c1c2ccccc2nc(/C=C/c2ccc3c(c2)OCO3)n1CCCO	none (no result: T cruzi inh, CHOP UPR activ, XBP1 UPR activ)
O=S(=O)(c1ccc(F)cc1)N1CN(Cc2ccco2)c2nc3ccccc3nc21	L major viab 97
CCc1nnc(N/N=C/c2ccc(N3CCC(C)CC3)c([N+](=O)[O-])c2)n1N	L major viab 73
O=[N+]([O-])c1cc2cccnc2c2ncccc12	none (no result: L major viab)
